Results published in ChEMBL document CHEMBL1140401, “Synthesis and pharmacological evaluation of Tic-hydantoin derivatives as selective sigma1 ligands. Part 2” (Bioorg Med Chem Lett, 2005).

Legend:
[1] = target: Sigma 2 receptor; test: Inhibitory activity against opioid sigma 2 receptor in rat cerebral cortex using [3H]DTG (+300 nM (+)pentazocine) as radio ligand at pH 7.5 for 120 min at 22 degree C; format: tissue-based
[2] = system: MRC5; test: Cytotoxicity against a human diploid embryonic lung cell line (MRC-5 cells) using the colorimetric MTT assay; format: functional
Procedure, shortened: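 MRC-5 human embryonic lung cells were exposed to the compounds, and viability was read by colorimetric MTT assay. The read-out is the CC50.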

[3] = target: Sigma non-opioid intracellular receptor 1 (Cavia porcellus) (UniProt Q60492); test: Selectivity index against opioid receptor sigma 1 versus cytotoxicity to that of inhibitory concentration
Sequence of Sigma non-opioid intracellular receptor 1 (Cavia porcellus) (Q60492 whole entry, looked up): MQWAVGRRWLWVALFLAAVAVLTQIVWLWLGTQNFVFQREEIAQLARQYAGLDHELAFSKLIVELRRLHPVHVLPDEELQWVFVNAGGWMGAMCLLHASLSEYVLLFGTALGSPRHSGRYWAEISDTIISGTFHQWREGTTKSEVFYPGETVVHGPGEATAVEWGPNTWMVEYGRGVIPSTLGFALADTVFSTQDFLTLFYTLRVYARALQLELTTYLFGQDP

Which IC50 [1] does the source give for `CN(CCCCN1C(=O)[C@@H]2Cc3ccccc3CN2C1=O)Cc1ccccc1` here?
The IC50 was greater than 0.1 µM.

Which IC50 [1] does the source give for `O=C1[C@@H]2Cc3ccccc3CN2C(=O)N1CCCNCc1ccccc1` here?
Its IC50 is greater than 1 µM.

`CN(CCCc1ccccc1)CCN1C(=O)[C@@H]2Cc3ccccc3CN2C1=O` was tested. Which CC50 [2] did it give?
The CC50 was 136 µM.

And the IS [3]?
The IS was 10000.

Which CC50 [2] does the source give for `CN(CCCN1C(=O)[C@@H]2Cc3ccccc3CN2C1=O)Cc1ccccc1` here?
The CC50 was 196 µM.

What about the IC50 [1] of the same molecule?
Its IC50 is 0.502 µM.

Which CC50 [2] does the source give for `CN(CCCCCN1C(=O)[C@@H]2Cc3ccccc3CN2C1=O)Cc1ccccc1` here?
The CC50 was 101 µM.

And the IC50 [1]?
Its IC50 is 0.081 µM.

What about the IS [3] of the same molecule?
Its IS is 20200.

How did the CC50 [2] turn out when `O=C1[C@@H]2Cc3ccccc3CN2C(=O)N1CCCNCCCCc1ccccc1` was run?
Its CC50 is 31 µM.

What about the IS [3] of the same molecule?
The IS was 2950.

`CN(CCCCN1C(=O)[C@@H]2Cc3ccccc3CN2C1=O)CCc1ccccc1` was tested. Which CC50 [2] did it give?
Its CC50 is 106 µM.

What about the IS [3] of the same molecule?
The IS was 10700.

How did the IC50 [1] turn out when `CN(CCCN1C(=O)[C@@H]2Cc3ccccc3CN2C1=O)CCc1ccccc1` was run?
Its IC50 is 0.021 µM.

Which IC50 [1] does the source give for `CN(CCCCCc1ccccc1)CCN1C(=O)[C@@H]2Cc3ccccc3CN2C1=O` here?
Its IC50 is greater than 1 µM.

`CN(CCCCc1ccccc1)CCN1C(=O)[C@@H]2Cc3ccccc3CN2C1=O` was tested. Which IC50 [1] did it give?
Its IC50 is 0.358 µM.

Which IC50 [1] does the source give for `O=C1[C@@H]2Cc3ccccc3CN2C(=O)N1CCN1CCCCC1` here?
The IC50 was greater than 1 µM.

Which CC50 [2] does the source give for `CN(CCN1C(=O)[C@@H]2Cc3ccccc3CN2C1=O)Cc1ccccc1` here?
The CC50 was 107 µM.

What about the IC50 [1] of the same molecule?
The IC50 was 0.972 µM.

And the IS [3]?
The IS was 23800.
